Experimental data collected from several papers.
Compare with care: the assays were run in different laboratories.
Medium: plasma

Cc1ccc(C(=O)Nc2ccc(CN3CCN(C)CC3)c(C(F)(F)F)c2)cc1C#Cc1cnc2[nH]ncc2c1 has a Tmax of 8 h (human; oral; 20 mg; healthy volunteers).
Cl.[2H]C([2H])([2H])CC(=O)c1cnc(NC(=O)C2CC2)cc1Nc1cccc(-c2ncn(C([2H])([2H])[2H])n2)c1OC has a Tmax of 1.6 h (human; oral; 10 mg; multiple doses, once daily, fasted).
With CN1CC[C@@H](c2c(O)cc(O)c3c(=O)cc(-c4ccc(C(F)(F)F)cc4Cl)oc23)[C@@H]1CO the Tmax was 5.2 h (human; oral; 200 mg; patients).
For CNC(=O)n1ccc2cc(Oc3ccnc(NC(=O)c4ccc(C5CCN(CCO)CC5)cc4)c3)c(OCCOC)cc21, the Tmax was 2 h (human; oral; 35 mg; single dose, healthy volunteers).
The Tmax of COc1ccc([C@@H](O)c2cc(-c3ncnc4cc(N5CCOCC5)ccc34)c(F)cc2Cl)nn1 is reported as 1.08 h (human; oral; 400 mg; single dose, patients).
With CC(C)n1c(Nc2cccnc2)nc2cnc(Nc3ccc(N4CCN(C)CC4)cc3)nc21 the Tmax was 1.5 h (male human; oral; 150 mg; single dose, healthy volunteers).
C[C@H](O)C(=O)C1=Nc2c(nc(N)[nH]c2=O)NC1 has a Tmax of 4 h (human; oral; 20 mg/kg; single dose, healthy volunteers).
NS(=O)(=O)OC[C@@H]1C[C@@H](n2ccc3c(N[C@H]4CCc5ccccc54)ncnc32)C[C@@H]1O has a Tmax of 1.13 h (human; intravenous; 15 mg/m²; patients).
For Cn1cc(Nc2nc(N)nc(-c3cccc(-n4ccc5cc(C6CC6)cc(F)c5c4=O)c3CO)n2)cn1, the Tmax was 4 h (human; oral; 900 mg; single dose, fasted, suspension).
